Screens from PubChem.
Shown are actives, neighbours in structure and some others; about 12% of the full set was active somewhere.
Autophagy HCS: alters autophagy in cells; MEF GFP-LC3 puncta imaging; test concentration mostly 10 µM; calls only at 10 µM (by protocol); hit rate 0.98% among 190,000; AID 463193;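 active = percentage of spot-positive cells more than 3 SD above its plate mean, without a fluorescence outlier flag or 80% toxicity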;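 note: spot-positive cell cutoff set from DMSO-treated cells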
Dynein transport: dynein cargo transport inhibition; 3617.4 mouse cells, GR-EGFP nuclear translocation imaging; test concentration mostly 20 µM; stimulated with dexamethasone, 1 µM; stronger effect = lower value; z-score, hits read low; hit rate 0.47% among 220,000;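 active = plate z-score of nuclear minus cytoplasmic receptor signal below a set negative limit, without overly bright fluorescence or cell loss, cut at about -3.5 in these data, passing the limit was not always enough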;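 note: z-score of nuclear minus cytoplasmic ring GR-EGFP intensity difference per well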
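Buffer or medium: tetracycline-free induction medium containing charcoal-stripped FBS / Reagent: dexamethasone agonist, 1.0 µM final, for 30 min / Technique: automated 10x imaging of fixed Hoechst-stained cells / Times: induction 48 h, compound 1 h, agonist 30 min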
MT stabilizer: microtubule stabilization, imaging screen. % tubulin-high responders, % at 10 µM. hit rate 0.83% among 200,000. HeLa tubulin immunostaining HCS, 24 h; share of cells brighter than vehicle mean+2SD. AID 2205;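 active = plate Z-score above 3 for both tubulin-high and condensed-nucleus cell shares, with cell loss under 80%, at 10 µM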;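 note: anti alpha tubulin signal scored within the nucleus-defined area of each cell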
CHOP inh: CHOP inhibition in unfolded protein response; hit rate 3.8% among 220,000; AID 2732; inhibition, % at 10 µM; CHO-K1 CHOP-promoter luciferase, tunicamycin-induced, 15-18 h;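 active = compounds that reduced the stress-induced luciferase reporter signal by more than about 70% of percent inhibition, limit read from the data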;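 note: 0% = tunicamycin plus vehicle and 100% = wells without tunicamycin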
Lmaj promast: reduces viability of Leishmania major promastigotes | hit rate 9% among 200,000 | AID 1063 | inhibition, % at 10 µM | resazurin fluorescence viability; in the data active = inhibition above about 50%;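 note: promastigotes grown with compound for 44 hours at 28 °C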
b-catenin transl: alters nuclear translocation of beta-catenin in HeLa cells. immunofluorescence imaging. nuclear translocation activity, % at 5 µM. hit rate 0.3% among 190,000;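 active = nuclear translocation activity above 50% at 5 µM, with a well cell count of 50 or more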;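 note: per-cell ratio of nuclear to cytoplasmic median beta-catenin stain intensity; plate controls were DMSO negative control for no effect and GSK-3 inhibitor IX positive control for full effect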
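Test system: HeLa cells, endogenous beta-catenin; Compound: single 5 µM dose plus 0.02–20 µM confirmation series; Times: compound exposure 24 h at 37°C; Signal: fluorescence imaging of beta-catenin antibody stain plus DAPI; Read-out: % activation, nuclear-to-cytoplasmic median beta-catenin signal ratio per cell.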
Numbers without * were called inactive; i = inactive; . = no result shown; + = active, no number.

SMILES | Autophagy HCS | Dynein transport | MT stabilizer | CHOP inh | Lmaj promast | b-catenin transl
COc1ccc(S(=O)(=O)N2CCC(C(=O)N3CCC(C(N)=O)CC3)CC2)cc1Cl | i | -0.32 | 4 | -5 | -2 | 0
c1ccc(COc2ccc(OCCCN3CCCC3)cc2)cc1 | i | 0.47 | 3 | 45 | 100* | 0
Cc1ccc(O)c(NC(=S)NC(=O)/C=C/c2ccco2)c1 | i | -0.84 | 31 | -4 | -4 | 0
CC(C)(C)NC(=O)NC(=O)COc1ccc(Br)cc1Br | i | 0.54 | 3 | 83* | -3 | .
Cc1ccc(-n2nnnc2SCC(=O)Nc2sc(C)c(C)c2C#N)cc1C | i | -0.39 | 4 | 83* | -2 | 0
Cc1onc(-c2ccccc2)c1C(=O)OCC(=O)NCc1ccc(F)cc1 | i | -0.58 | 5 | 9 | -4 | 0
CN(C)C(=O)c1cn(-c2ccccc2)nc1-c1cccs1 | i | -0.62 | 2 | 34 | 54* | -7
O=C(Nc1ncccn1)c1ccc([N+](=O)[O-])cc1 | i | -0.07 | 2 | 3 | -2 | -1
Cc1ccc(Cn2c(=O)n(CCC(=O)NCc3ccc4c(c3)OCO4)c(=O)c3ccccc32)cc1 | i | 0.11 | 4 | 95* | 0 | -7
O=C(c1ccco1)N1CCN(S(=O)(=O)Cc2ccccc2Cl)CC1 | i | -0.38 | 2 | 3 | -4 | -1
Clc1nc(-c2cccnc2)nc2scc(-c3ccccc3)c12 | i | -1.9 | 5 | 39 | 22 | 0
O=[N+]([O-])c1ccc(CNC2CCCc3ccccc32)cc1 (centres undefined) | i | 0.72 | 2 | 31 | 83* | -2
O=C1CC(c2cc(F)ccc2F)c2cc3c(cc2N1)CCC3 (centres undefined) | i | 2.4 | 14* | 71* | 18 | -1
CCOc1ccc(/C=N/OCC(=O)NC(c2ccccc2)c2ccccc2)cc1 | i | -0.77 | 2 | 37 | 77* | .
COc1ccc(CCNC(=O)CN2CCN(c3cccc(Cl)c3)CC2)cc1OC | i | -0.47 | 1 | 17 | 45 | 0
N#CCSc1nnc(COc2cccc3ccccc23)n1-c1ccccc1 | i | -0.2 | 5 | 41 | 31 | -2
O=C(CCN1C(=O)C2C3CCC(C3)C2C1=O)Nc1ccc([N+](=O)[O-])cc1 (centres undefined) | i | 1.1 | 1 | 11 | 3 | -1
COC(=O)c1ccc(Cn2c(C)cc(C)[n+]2C)o1 | i | -1.1 | 1 | 73* | -4 | 0
COC(=O)CSc1nnc(-c2ccccc2OC)o1 | i | 0.36 | 0 | 13 | 7 | 0
CCCS(=O)(=O)c1nc(S(=O)(=O)c2ccc(C)cc2)c(N2CCc3ccccc3C2)s1 | i | -0.083 | 3 | 17 | 61* | -1
O=C(CCc1ccccc1)Nc1nnc(-c2ccc3c(c2)OCCO3)o1 | i | -0.31 | 2 | 3 | 70* | -1
CN1C(=O)C(O)(CC(=O)c2cccc(-n3cccc3)c2)c2ccccc21 (centres undefined) | i | 3.3 | 4 | 45 | 10 | .
CCOc1cc(NC(=S)NCCOC)c(OCC)cc1NC(=O)c1ccco1 | i | 1.3 | 2 | -11 | 6 | 1
CN1CCN(C2=C(Cl)C(=O)N(Cc3ccccc3)C2=O)CC1 | i | -2.6 | 5 | 11 | 96* | 1
CC(=O)c1c(C)[nH]c(C(=O)CSc2nnc(-c3cccs3)n2Cc2ccccc2)c1C | i | 0.4 | 3 | 19 | 78* | 2
SMILES | Autophagy HCS | Dynein transport | MT stabilizer | CHOP inh | Lmaj promast | b-catenin transl
O=C(c1cn(-c2ccccc2)nc1-c1cccs1)N1CCN(c2ccccn2)CC1 | i | -0.23 | 9 | 6 | 57* | .
CN(C(=O)COc1ccc(S(=O)(=O)N2CCOCC2)cc1[N+](=O)[O-])C1CCS(=O)(=O)C1 (centres undefined) | . | -0.095 | . | -9 | . | -5
COc1ccc(-n2c(SCC(=O)Nc3cc(C(=O)O)ccc3C)nc3ccccc3c2=O)cc1Cl | . | -0.17 | . | 5 | . | 0
Cc1ccc(S(=O)(=O)N2CCCC(C(=O)NC3=NCCS3)C2)cc1 (centres undefined) | i | 0.68 | 2 | 2 | -3 | 0
CCC1CCCCN1C(=O)CSc1nc(N)cc(N)n1 (centres undefined) | i | 0.27 | 3 | -1 | 0 | 0
CCN(CCCNC(=O)CN1C(=O)COc2ccccc21)c1cccc(C)c1 | i | -0.094 | 2 | 86* | 5 | .
CC(C)(C)C(=O)Nc1ccc(C(=O)N/N=C/c2ccccc2OC(=O)c2ccc(Cl)cc2)cc1 | i | -0.58 | 3 | 44 | 55* | 2
COc1ccc(-c2cc(-c3ccccc3)c(C#N)c(S(C)(=O)=O)n2)cc1 | i | -1.6 | 5 | -74 | 98* | .
CCC1Cc2c(nc(N)c3c(N)nc(N4CCCCC4)c(C#N)c23)O1 (centres undefined) | i | -0.38 | 2 | 22 | 51* | -1
COc1ccc(-c2cc(-c3cc(OC)ccc3O)[nH]n2)cc1 | i | -0.58 | 3 | 31 | 91* | .
Cc1ccc(S(=O)(=O)NN=C2CCN(Cc3ccccc3)CC2)cc1 | i | 1.4 | 3 | -7 | 0 | -2
S=C(NCCc1ccccc1)Nc1ccc(Br)cn1 | i | 2.8 | 5 | -24 | 6 | -2
COc1cc(C(=O)OCC(=O)c2c(N)n(C)c(=O)n(C)c2=O)ccc1OCCC(C)C | i | -0.62 | 3 | 2 | -6 | -1
COC(=O)c1[nH]c2cc(OC)ccc2c1NC(=O)c1nonc1C | i | -0.23 | 37* | 14 | -3 | 1
CCOC(=O)C(C)/C(C)=N/NC(N)=S (centres undefined) | i | -0.6 | 1 | -46 | 61* | .
O=C(O)CCC(=O)CCC(=O)c1ccccc1 | i | -0.33 | 1 | 46 | -4 | 0
CCCc1nc([N+](=O)[O-])c(S(=O)(=O)c2ccccc2)n1CC(C)C | i | 1.3 | 2 | -55 | 95* | 2
CNc1ccc(/C=C/C(=O)c2cccc3ccccc23)cc1[N+](=O)[O-] | i | 0.13 | 7 | -9 | 99* | .
CC(C)c1cc(-c2cc(C(=O)NCc3ccccc3)on2)nc(NCC2CC2)n1 | . | -0.57 | . | 55 | . | -1
CCOc1ccc(N2C(=O)C3ON(c4ccccc4)C(c4cccs4)C3C2=O)cc1 (centres undefined) | i | -0.35 | 2 | 31 | -7 | 0
Cc1cc(N/N=C\c2ccccc2)nc(-c2ccccc2O)n1 | i | 1.7 | 2 | 58 | 74* | -2
Cc1cccc(Nc2nnc(SCC(=O)N(C)C3CCS(=O)(=O)C3)s2)c1C (centres undefined) | i | 1.9 | 3 | 30 | -4 | -2
